# Rows were chosen to be rich in hits. Some 2.1% of all compounds tested hit in one or more screens of this group.
# PDI inh: PDI (human) enzyme inhibition | P07237 | PDI insulin aggregation turbidity, A650, 90 min | inhibition, % at 10 µM | 350,000 tested, 0.052% active;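 active = mean inhibition across replicates of 30% or more, whatever share of single replicates reach that level; inconclusive = mean inhibition below 30% while every single replicate reaches 30%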
# AF4-AF9 inh: inhibitors of human MLL-AF4/AF9 interaction; AID 651704; AlphaScreen, biotin-AF4 peptide binding to FLAG-AF9; 350,000 tested, 0.47% active; inhibition, % at 10 µM;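 active = every replicate reaching a set inhibition limit, whatever the replicate mean, cut at about 25% in these data; inconclusive = mean inhibition reaches that limit but some replicates miss it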;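 also: 0% = plate neutral control median and 100% = total signal loss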
# Target sequence (P42568 whole entry, looked up): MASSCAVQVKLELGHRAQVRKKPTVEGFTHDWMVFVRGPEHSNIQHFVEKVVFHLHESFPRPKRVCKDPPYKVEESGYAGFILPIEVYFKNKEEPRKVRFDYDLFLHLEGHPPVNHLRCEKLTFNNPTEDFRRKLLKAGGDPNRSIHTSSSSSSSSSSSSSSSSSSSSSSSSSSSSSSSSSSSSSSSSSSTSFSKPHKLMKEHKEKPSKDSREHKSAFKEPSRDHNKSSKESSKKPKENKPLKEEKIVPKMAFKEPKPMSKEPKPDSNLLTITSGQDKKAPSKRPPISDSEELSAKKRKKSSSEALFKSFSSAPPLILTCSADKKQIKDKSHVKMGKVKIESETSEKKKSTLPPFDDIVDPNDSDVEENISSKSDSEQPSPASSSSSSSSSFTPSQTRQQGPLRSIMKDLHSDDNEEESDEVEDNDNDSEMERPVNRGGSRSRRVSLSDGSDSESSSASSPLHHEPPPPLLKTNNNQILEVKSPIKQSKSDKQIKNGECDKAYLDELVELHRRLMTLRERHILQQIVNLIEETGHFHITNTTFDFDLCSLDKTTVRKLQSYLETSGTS
# ERp5 inh: ERp5 (human) disulfide isomerase inhibition; Q15084; ERp5 insulin aggregation, absorbance 650 nm, 90 min; inhibition, % at 9.99 µM; 350,000 tested, 0.05% active; AID 651711;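 active = mean replicate inhibition above about 25%, with every replicate also reaching it, limit read from the data, passing the limit was not always enough; inconclusive = only one of those two criteria met; inactive = neither criterion met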
# FN deposition inh: fibronectin deposition inhibition; AH1F fibroblasts, Alexa488-fibronectin deposition fluorescence, overnight; inhibition, % at 12.6 µM; 350,000 tested, 0.086% active;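 active = mean inhibition across replicates of 30% or more, regardless of how many single replicates reach that level; inconclusive = mean under 30% yet at least half of replicates reach 30%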;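 also: positive control wells lacked labelled fibronectin entirely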
#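 Test system: AH1F fibroblast monolayer depositing Alexa488-labelled fibronectin into matrix. Input: 10000 cells per well. Technique: fluorescence, ex 485 nm, em 525 nm. Buffer or medium: DMEM plus 2% serum, read in PBS. Timing: 1 h cell adhesion before compound, then overnight fibronectin incubation. Compound: single dose, pinned. Read-out basis: inhibition from reduced deposited-fibronectin fluorescence.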
# ARNT TACC3 PPI: disruptors of human ARNT/TACC3 interaction. Q9Y6A5. 390,000 tested, 0.66% active. inhibition, % at 9.99 µM. AlphaScreen His-ARNT PAS-B/GST-TACC3 binding, luminescence; TACC3 fragment carries E629A point mutation. AID 623870;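 active = mean inhibition of replicates at least 50% and at least half of replicates each reaching 50%; inconclusive = half or more replicates reach 50% but mean below 50%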;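 also: 0% = complete ARNT plus TACC3 wells and 100% = ARNT alone without TACC3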
# FGF22 binding-1: FGF22 (human) thermal shift binding. recombinant FGF22 thermal shift, SYPRO orange fluorescence; percent of sucrose octasulfate shift, DMSO zero. 340,000 tested, 1.5% active. activity (Tm shift, normalised), % at 9.99 µM. AID 651658;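 active = mean Tm shift, scaled 0 neutral to 100 positive control, at about 1.3% or above, every replicate too, limit read from the data; inconclusive = no clear call, values can overlap the other calls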
# FGF22 binding-2: FGF22 (human) binding in thermal shift. shares compounds with FGF22 binding-1. 1,000 tested, 2% active. AID 720646. thermal shift activity, °C (ΔTm) at 38 µM. recombinant FGF22 thermal shift, SYPRO orange fluorescence;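 active = fitted rise in melting shift crosses a set limit at or below the top valid dose tested; inconclusive = flat fit at mid-level activity, or a poor quality fit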
# TSA no protein: compound-only SYPRO artifact for FGF22 binders; shares compounds with FGF22 binding-1; compound-only SYPRO orange thermal shift counter-screen, no protein; AC50, µM (titrated, usually from 38 µM); 1,000 tested, 2% active; AID 743019;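 active = rising signal whose fitted curve reaches the 0.54 level within the top valid dose, showing a melting point, actives reach about 13 µM in these data; inactive = the rest, including activity in the opposite direction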; also: value is where the raw curve crosses a fixed level and not half-maximal
# Alpha interfer: counter-screen: AlphaScreen signal interference | 530 tested, 45% active | signal luminescence | AC50, µM (series often up to 12 µM), for the others: top-dose activity change, negative = inhibition | shares compounds with AF4-AF9 inh; cut-off not given, nearly all actives have AC50 up to about 14 µM
# * hit, by the source's call; i = inactive; ? = inconclusive; / = no result shown; ! = repeats disagree; [ ] = dose if it differs, or a comment.
SMILES,PDI inh,AF4-AF9 inh,ERp5 inh,FN deposition inh,ARNT TACC3 PPI,FGF22 binding-1,FGF22 binding-2,TSA no protein,others
O=C([C@H]1N[C@H]2c3cccc(=O)n3C[C@H]2[C@@H]1CO)N1CCCCC1,/,/,/,4,/,/,/,/,
CN1C[C@@H]2N[C@H](C1)C2c1ccc(Br)cc1 (stereo partly drawn),/,/,/,-5,/,/,/,/,
Cn1c(O)c(/C=N/NC(=O)c2ccncc2)c(=O)[nH]c1=S,3,2,8,-12,/,0,/,/,
O=C(Cc1cccnc1)N1CCCCN2[C@H](CO)[C@@H](c3ccc(C#CC4CC4)cc3)[C@H]2C1,/,2,1,/,/,0,/,/,
O=C(Nc1ccccc1)c1cccn(Cc2ccccc2)c1=O,1,-2,0,2,-13,1.4*,-0.16,i,
COC(=O)[C@H]1[C@H](CO)[C@H]2Cn3c(ccc(C4=CCCCC4)c3=O)[C@@H]1N2CC1CCCCC1,/,2,5,/,/,/,/,/,
Cc1cc(OCC(=O)NC(Cc2ccc(Cl)cc2)C(=O)O)c2c3c(c(=O)oc2c1)CCC3 (stereo not drawn),/,-1,2,/,-3,1.7*,-0.15,i,
C/C=C/c1ccc(C2[C@@H]3CN(C(=O)c4cnccn4)C[C@H]2N3)cc1 (stereo partly drawn),/,-5,-2,4,/,/,/,/,
CC1([N+](=O)[O-])COP(=O)(NC2CC2)OC1 (stereo not drawn),-4,3,-11,9,-2,46*,/,i,
Cc1c(P(=S)(c2ccccc2)c2ccccc2)[n+]2ccccc2n1C,-1,66*!,8,1,1,0,/,/,Alpha interfer=-14%
CN1CCN(c2ccc(N)cc2Cl)CC1,-7,88*,4,10,/,0,/,/,Alpha interfer=5.4µM*
COc1ccc(C#Cc2ccc([C@H]3[C@H](CO)N4CCCCN(C(=O)Cc5ccncc5)C[C@@H]34)cc2)cc1,/,-2,2,/,19,0,/,/,
O=C(Nc1ccc(Cl)c(Cl)c1)c1ccco1,2,0,5,7,-2,0,/,/,
CSCCC(c1nnnn1C1CCCC1)N1CCC(n2c(=O)[nH]c3ccccc32)CC1 (stereo not drawn),/,8,4,-6,/,40,/,/,
CN(C)Cc1c[nH]c2ccccc12,/,1,-1,/,-4,19*,0.045,i,
COC(=O)[C@@H]1[C@@H](CO)[C@@H]2Cn3c(ccc(C4=CCCC4)c3=O)[C@H]1N2CC1CCCCC1,/,3,1,/,4,0,/,/,
Cc1ccccc1-n1c(O)c(/C=N/NC(=O)c2ccccc2O)c(=O)[nH]c1=S,5,8,-9,4,57*,1.8*,-0.058,i,
CC=Cc1ccc2n(c1=O)C[C@H]1[C@H](CO)[C@@H](C(=O)N(C)C)N[C@@H]21 (mixture of isomers),/,0,14,-4,-10,1.7*,0.031,i,
Cc1[nH]c2ccc(OCc3ccccc3)cc2c1CCN,0,41*,-2,-6,11,0,/,/,Alpha interfer=-20%
CCC1CN2CCc3cc(OC)c(OC)cc3C2CC1CC1NCCc2c1[nH]c1ccc(O)cc21 (stereo not drawn),-1,?,14,12,11,-1,/,/,Alpha interfer=-26%
O=[N+]([O-])c1ccc(N(CCO)CCO)c2c1no[n+]2[O-],-2,2,-2,27,/,0,/,/,
N#Cc1cccc(-c2ccc([C@@H]3[C@@H](CO)N4CCCCN(C(=O)Cc5ccccc5)C[C@@H]34)cc2)c1,/,-5,-2,/,-5,0,/,/,
O=c1[nH]c2ccccc2n1C1CCN(C(c2nnnn2C2CCCCC2)C2CC2)CC1 (stereo not drawn),/,36*,2,-11,/,0,/,/,Alpha interfer=-11%
CC(=O)Nc1ccc(S(=O)(=O)N2Cc3ccccc3-n3nncc3C2)cc1,1,-1,2,0,/,23*,0.12,i,
CN1C2CN(CC(F)(F)F)CC1C2c1ccc(Br)cc1 (stereo not drawn),/,/,/,-19,/,/,/,/,
CSCCC(c1nnnn1C1CCCCC1)N1CCC(n2c(=O)[nH]c3ccccc32)CC1 (stereo not drawn),/,34*,-2,6,/,42,/,/,Alpha interfer=-18%
COc1cccc(-c2ccc([C@@H]3[C@@H](CO)N4CCCCN(C(=O)Cc5ccncc5)C[C@@H]34)cc2)c1,/,-7,-6,-1,/,1.4*,0.065[42 µM],i,
COC(=O)[C@H]1N[C@H]2c3ccc(C4=CCCC4)c(=O)n3C[C@H]2[C@@H]1CO,/,-5,-2,/,-1,0,/,/,
O=C(NCCN1CCC2(CC1)C(=O)NCN2c1ccccc1)c1ccc2ccccc2c1,/,11,2,16,/,1.9*,0.034,i,
O=C(Cc1ccncc1)N1CCCCN2[C@H](C1)[C@@H](c1ccc(C#CC3(O)CCCC3)cc1)[C@@H]2CO,/,-4,5,/,1,0,/,/,

# Source: PubChem BioAssay
